Activity calls are given as the source filed them.
Experiments:
Format in all cases: functional, cell-based
SK-N-MC = experiment: Anticancer activity against human SK-N-MC cells assessed as vacuole formation at 20 uM after 24 hrs by phase contrast microscopic analysis
HeLa [1] = experiment: Induction of autophagy in human HeLa cells assessed as conversion of LC3-1 to LC3-2 at 15 to 25 uM after 24 hrs by Western blot analysis
Procedure, shortened: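 HeLa given indicated concentrations or 0.1% DMSO for 24 h. RIPA lysates, BCA-normalized, SDS-PAGE and PVDF transfer. Probed with anti-LC3 (overnight, 4 °C) after 5% milk block, infrared detection, GAPDH for normalization.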

HeLa [2] = experiment: Induction of macropinocytosis in human HeLa cells assessed as colocalization of lucifer yellow and early endosomal marker EEA1 at 20 uM after 6 to 24 hrs by confocal microscopic analysis
Procedure, shortened: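 HeLa on poly-L-lysine coverslips given 0.1% DMSO or 20 µM for indicated times, then loaded with Lucifer yellow CH. Fixed in 4% PFA 30 min, permeabilized with 0.1% Triton X-100, blocked with 5% BSA. Anti-EEA1, -LAMP1 or -Rab7 applied overnight at 4 °C, Alexa488 secondary 1 h, DAPI counterstain. Confocal imaging.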

HeLa [3] = experiment: Induction of macropinocytosis in human HeLa cells assessed as lucifer yellow accumulation in phase-lucent vacuole at 20 uM after 24 hrs by confocal microscopic analysis

Measured: Activity

C[C@H]1[C@H](C)CC[C@]2(C(=O)O)CC[C@]3(C)C(=CC[C@@H]4[C@@]5(C)Cc6cnn(-c7ccc(C#N)cc7)c6C(C)(C)[C@@H]5CC[C@]43C)[C@H]12
active: SK-N-MC | HeLa [1] | HeLa [2] | HeLa [3]
